Assay results as given in PMC9850772 (ACS Omega, 2023).

Legend:
[1] = Stability toward peptidase degradation in human serum; assay type: in vitro ADME
Summary of the method: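 68Ga-labelled test compound (10–30 MBq, pH 7.4) was added to pooled human serum and kept at 37 °C. Aliquots were taken at 0, 15, 30, 45, 60 and 90 min and mixed with an equal volume of ice-cold ethanol. They were held on ice for 5 min and centrifuged. Supernatant and pellet activity were counted, and the supernatant was run on radio-HPLC. Three runs per radioligand.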

logD = assay type: physicochemical; details: pH 7.4
Summary of the method: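 68Ga-labelled test compound (0.5–2 MBq) was partitioned between 1-octanol and 0.05 M phosphate buffer, pH 7.4. Tubes were shaken for 5 min and centrifuged at 13,000 rpm for 2 min. Aliquots of each phase were γ-counted. Three experiments, each in triplicate.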

[2] = tested on: A431 tumor-bearing xenograft mice; experiment: PET/CT imaging, time-activity curves in A431 tumor-bearing xenograft mice; assay type: in vivo; details: TACs
Summary of the method: (§1)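 Dynamic PET over 90 min p.i., then CT at 45 kVp and 0.4 mA. […] Images reconstructed by 2D-MLEM (12 iterations, 0.5 mm voxels) with scatter and decay correction. Frames 10 × 1, 10 × 2, 6 × 5 and 3 × 10 min. Volumes of interest drawn on heart, kidneys, tumour and muscle; SUV per frame gave time-activity curves.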

[3] = as above; assay type: in vivo; details: female, BALB/c-AnN-Foxn-1^nu/nu-Rj (nude), mouse, iv, TAC
Summary of the method: as §1

[4] = tested on: A431 tumor-bearing xenograft mice; experiment: Ex vivo biodistribution in A431 tumor-bearing xenograft mice
[5] = as above; details: mouse, intravenous, 5 MBq

Structure (SMILES)	half-life [1] [h]	logD (logD)	time at which accumulation in tumor, muscle and heart reached the plateau phase [2] [min p.i.]	SUV ([3]; muscle, SUVmuscle, under EGFR blockade (hEGF)) [SUV]	SUV ([3]; muscle, SUVmuscle, without blocking) [SUV]	SUV ([3]; tumor, SUVtumor, under EGFR blockade (hEGF)) [SUV]	uptake into liver and lungs under EGFR blocking ([4]; co-application of hEGF)	tumor uptake under EGFR blocking ([4]; co-application of hEGF, 2 h p.i.)	decrease of absolute tumor uptake ([4]; integrin blockade with excess of c(RGDyK), 120 min p.i.) [%]	tissue uptake at 2 h ([5]; blood) [%ID/g]	tissue uptake at 2 h ([5]; kidney) [%ID/g]	tissue uptake at 2 h ([5]; tumor) [%ID/g]
CC[C@H](C)[C@H](NC(=O)[C@@H](NC(=O)[C@H](CC(N)=O)NC(=O)[C@H](CCC(N)=O)NC(=O)[C@@H]1CCCN1C(=O)[C@@H](NC(=O)[C@H](Cc1ccc(O)cc1)NC(=O)CNC(=O)[C@H](Cc1ccc(O)cc1)NC(=O)[C@H](Cc1c[nH]c2ccccc12)NC(=O)[C@H](Cc1c[nH]cn1)NC(=O)[C@H](Cc1ccc(O)cc1)NC(=O)CCOCCOCCOCCOCCOCCOCCC(=O)NCCCN(CCCNC(=O)CCOCCOCCOCCOCCOCCOCCC(=O)NCCCC[C@@H]1NC(=O)[C@@H](Cc2ccccc2)NC(=O)[C@H](CC(=O)O)NC(=O)CNC(=O)[C@H](CCCNC(=N)N)NC1=O)CC(=O)NCCOCCOCCOCCOCCC(=O)N[C@@H](CCCCNC(=O)CC[C@H](C(=O)O)N1CCN(CC(=O)O)CCN(CC(=O)O)CC1)C(N)=O)[C@@H](C)O)C(C)C)C(=O)O [[^68Ga]Ga-2, metal not drawn]	3.95	-3.44	–	–	–	–	–	–	–	–	–	–
CC[C@H](C)[C@H](NC(=O)[C@@H](NC(=O)[C@H](CC(N)=O)NC(=O)[C@H](CCC(N)=O)NC(=O)[C@@H]1CCCN1C(=O)[C@@H](NC(=O)[C@H](Cc1ccc(O)cc1)NC(=O)CNC(=O)[C@H](Cc1ccc(O)cc1)NC(=O)[C@H](Cc1c[nH]c2ccccc12)NC(=O)[C@H](Cc1c[nH]cn1)NC(=O)[C@H](Cc1ccc(O)cc1)NC(=O)CCOCCOCCOCCOCCC(=O)NCCCN(CCCNC(=O)CCOCCOCCOCCOCCC(=O)NCCCC[C@@H]1NC(=O)[C@@H](Cc2ccc(O)cc2)NC(=O)[C@H](CC(=O)O)NC(=O)CNC(=O)[C@H](CCCNC(=N)N)NC1=O)CC(=O)NCCOCCOCCOCCOCCC(=O)N[C@@H](CCCCNC(=O)CC[C@H](C(=O)O)N1CCN(CC(=O)O)CCN(CC(=O)O)CC1)C(N)=O)[C@@H](C)O)C(C)C)C(=O)O [[^68Ga]Ga-1, metal not drawn]	4.53	-3.07	15	0.18 ± 0.16	0.27 ± 0.16	0.45 ± 0.44	not reduced	did not decrease	87	4.49 ± 2.17	88 ± 28.5	2.79 ± 1.66
